The target in assay [1] is T1, 72 kDa type IV collagenase (Homo sapiens, UniProt P08253). The assay can be described thus: Inhibition of recombinant human MMP2 at 10 uM using thiopeptide as substrate preincubated for 30 mins followed by substrate addition and measured every min for 20 mins by colorimetric assay relative to control. A digest of the protocol:
(§1)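 Colorimetric kit assay: human recombinant enzyme plus inhibitor in assay buffer for 30 min at 37 °C, then chromogenic MMP substrate added; A412 recorded each minute over 20 min. Enzyme-free blanks and inhibitor-free controls included.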
Target sequence in this assay (P08253 110-660 limits assumed): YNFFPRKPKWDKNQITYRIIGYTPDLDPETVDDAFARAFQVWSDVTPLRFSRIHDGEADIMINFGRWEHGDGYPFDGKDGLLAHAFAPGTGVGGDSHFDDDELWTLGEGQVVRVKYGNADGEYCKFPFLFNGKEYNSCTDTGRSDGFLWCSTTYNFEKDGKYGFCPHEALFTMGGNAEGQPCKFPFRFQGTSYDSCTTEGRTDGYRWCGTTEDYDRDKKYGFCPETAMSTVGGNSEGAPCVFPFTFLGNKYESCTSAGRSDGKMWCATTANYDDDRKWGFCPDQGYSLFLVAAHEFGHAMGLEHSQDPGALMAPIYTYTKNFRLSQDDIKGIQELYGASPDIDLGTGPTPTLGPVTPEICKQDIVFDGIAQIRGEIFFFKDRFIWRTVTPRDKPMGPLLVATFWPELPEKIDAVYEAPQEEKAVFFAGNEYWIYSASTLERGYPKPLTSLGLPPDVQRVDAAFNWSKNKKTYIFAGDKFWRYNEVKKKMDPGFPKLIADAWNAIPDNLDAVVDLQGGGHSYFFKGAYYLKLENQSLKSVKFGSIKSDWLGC

Assay [2] deals with T1, 72 kDa type IV collagenase. Description: Inhibition of recombinant human MMP2 using thiopeptide as substrate preincubated for 30 mins followed by substrate addition and measured every mins for 20 min by colorimetric assay.
Target sequence in this assay (P08253 whole entry): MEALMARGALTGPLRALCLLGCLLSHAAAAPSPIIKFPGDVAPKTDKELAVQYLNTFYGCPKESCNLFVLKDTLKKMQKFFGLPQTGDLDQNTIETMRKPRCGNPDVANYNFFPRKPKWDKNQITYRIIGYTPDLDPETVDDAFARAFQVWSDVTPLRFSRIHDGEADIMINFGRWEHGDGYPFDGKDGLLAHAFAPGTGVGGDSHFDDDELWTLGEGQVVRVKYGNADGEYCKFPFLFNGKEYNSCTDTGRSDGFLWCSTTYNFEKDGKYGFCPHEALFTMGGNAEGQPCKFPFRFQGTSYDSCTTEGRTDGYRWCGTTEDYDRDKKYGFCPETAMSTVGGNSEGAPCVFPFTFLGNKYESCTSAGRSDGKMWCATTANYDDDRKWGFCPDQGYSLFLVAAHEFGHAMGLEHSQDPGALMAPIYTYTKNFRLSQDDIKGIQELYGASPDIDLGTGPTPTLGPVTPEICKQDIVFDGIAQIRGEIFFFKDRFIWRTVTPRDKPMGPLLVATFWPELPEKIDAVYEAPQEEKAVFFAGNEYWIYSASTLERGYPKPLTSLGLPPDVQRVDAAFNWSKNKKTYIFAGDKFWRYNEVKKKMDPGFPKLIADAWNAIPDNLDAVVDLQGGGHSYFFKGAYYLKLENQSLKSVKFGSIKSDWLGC
Assay [3] has as its target T2, Matrix metalloproteinase-9 (Homo sapiens, UniProt P14780). The assay can be described thus: Inhibition of recombinant human MMP9 using thiopeptide as substrate preincubated for 30 mins followed by substrate addition and measured every min for 20 mins by colorimetric assay.
Assay [4] concerns the target T2, Matrix metalloproteinase-9. The assay can be described thus: Inhibition of recombinant human MMP9 at 10 uM using thiopeptide as substrate preincubated for 30 mins followed by substrate addition and measured every min for 20 mins by colorimetric assay relative to control. The essentials: as §1
A further assay relates to PC-3. The assay can be described thus: Antiproliferative activity against human PC3 cells assessed as reduction in cell viability incubated for 48 hrs by MTT assay. The class given is functional, cell-based. To be noted: PC-3, 48 h. A digest of the protocol:
(§2)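 Cells grown in RPMI1640 with 10% FBS at 37°C, 5% CO2; seeded at 4000-5000 cells/well for 8 h, then exposed to a range of compound concentrations for 48 h. MTT added for 4 h, formazan dissolved in DMSO, absorbance at 570 nm; IC50 calculated from inhibition ratios.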

Assay [5] has as its system A549. The assay can be described thus: Antiproliferative activity against human A549 cells assessed as reduction in cell viability incubated for 48 hrs by MTT assay. The class given is functional, cell-based. To be noted: A549, 48 h. The essentials: as §2
(Formazan colour is commonly taken as a measure of viable cells.)

Another assay concerns MCF7. The assay can be described thus: Antiproliferative activity against human MCF7 cells assessed as reduction in cell viability incubated for 48 hrs by MTT assay. It is filed as functional, cell-based. The following applies: MCF7, 48 h. The essentials: as §2
The subject of the next assay is HL-60. The assay can be described thus: Antiproliferative activity against human HL60 cells assessed as reduction in cell viability incubated for 48 hrs by MTT assay. The class given is functional, cell-based. The following applies: HL-60, 48 h. The essentials:
as §2

For the next assay, the system named is KG-1. The assay can be described thus: Antiproliferative activity against human KG1 cells assessed as reduction in cell viability incubated for 48 hrs by MTT assay. It is filed as functional, cell-based. The following applies: KG-1, 48 h. The essentials:
as §2

Another assay has as its system HUVEC. Description: Cytotoxicity against HUVEC assessed as reduction in cell viability incubated for 48 hrs by MTT assay. It is filed as cell-based. The following applies: Homo sapiens. The essentials:
as §2

Assay [6] concerns A549. Description: Inhibition of cell invasion in human A549 cells at 1 to 10 uM incubated for 24 hrs by crystal violet staining based matrigel migration assay. It is filed as functional. The essentials:
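As the migration setup but membrane precoated with matrigel (1:10 diluted) for 2 h at 37°C: A549 pretreated 24 h at 1, 5, 10 µM, 30,000 cells in serum-free medium above, 10% FBS below, 24 h, then fixing, 0.1% crystal violet staining and counting. Three repeats, mean ± SEM.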

The next assay deals with K562. Description: Antiproliferative activity against human K562 cells assessed as reduction in cell viability incubated for 48 hrs by MTT assay. To be noted: K562, 48 h. The class given is functional, cell-based. A digest of the protocol: as §2

The structures appear in SMILES notation. Activity calls are given as the source filed them. The calls are words filed in the database; no cut-off is given here.

T2 sequence (P14780 whole entry): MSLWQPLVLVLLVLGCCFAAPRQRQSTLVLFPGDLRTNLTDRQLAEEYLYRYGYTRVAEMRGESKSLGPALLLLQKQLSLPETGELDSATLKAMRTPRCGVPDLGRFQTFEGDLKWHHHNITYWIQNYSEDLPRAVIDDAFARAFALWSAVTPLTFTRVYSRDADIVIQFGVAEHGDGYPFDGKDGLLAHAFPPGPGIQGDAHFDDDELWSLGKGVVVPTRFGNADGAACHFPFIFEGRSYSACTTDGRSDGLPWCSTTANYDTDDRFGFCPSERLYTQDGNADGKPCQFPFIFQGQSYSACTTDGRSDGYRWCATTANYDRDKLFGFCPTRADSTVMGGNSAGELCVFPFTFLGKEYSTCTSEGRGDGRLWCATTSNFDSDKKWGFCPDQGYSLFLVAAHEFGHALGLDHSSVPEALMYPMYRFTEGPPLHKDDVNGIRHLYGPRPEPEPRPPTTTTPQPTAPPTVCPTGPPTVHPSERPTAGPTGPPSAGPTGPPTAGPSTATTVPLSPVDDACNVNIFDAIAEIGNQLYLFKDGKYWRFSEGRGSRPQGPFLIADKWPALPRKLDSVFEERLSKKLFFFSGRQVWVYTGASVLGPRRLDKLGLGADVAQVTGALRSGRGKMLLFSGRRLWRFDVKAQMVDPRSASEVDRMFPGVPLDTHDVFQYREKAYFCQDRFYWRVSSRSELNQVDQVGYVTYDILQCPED

`O=C(CCCN1C(=O)c2ccccc2S1(=O)=O)Nc1ccc(O)c2ncccc12`: the inhibition – broadly, the change of the read-out against control, counted positive when it falls – in assay [1] worked out at 50.1%. Further, the IC50 in [2] and in [3] was above 10 µM each time.

Regarding `Cc1[nH]c2ccccc2c1CCNC(=O)CCCCNCc1cc(Cl)c2cccnc2c1O`, the inhibition in [4] turned out to be 100%; in [1] it was 67.8%. The IC50 – broadly, the concentration that inhibits the measured activity by half – in assay [2] was found to be 7.6 µM; in assay [3] it was 3.1 µM.

In the case of `CC1(C)SCCN(S(=O)(=O)c2ccc(Oc3ccncc3)cc2)[C@H]1C(=O)NO` [PRINOMASTAT], the half-inhibitory concentration (IC50) in the assay with PC-3, with A549 [5], with MCF7, in the assay on HL-60, with KG-1 and with HUVEC was above 500 µM in each case. In the assay on K562, the IC50 was above 500 µM. The inhibition result with A549 [6] is “Active”.

Regarding `Cc1[nH]c2ccccc2c1CCNC(=O)CNCc1cc(Cl)c2cccnc2c1O`, the inhibition in assay [4] was 35.2%; in [1], 59.5%. For the same compound, the IC50 in assay [2] is 8.8 µM; in assay [3], above 10 µM.

For `O=C(CCCCCNCc1ccc(O)c2ncccc12)Nc1ccccc1`, the inhibition is 55% in assay [4] and 56% in [1]. The IC50 in assay [2] was determined as 8.8 µM; in assay [3], 6 µM.

On to `O=C(CCNCc1ccc(O)c2ncccc12)Nc1ccccc1`, for which, in assay [4], the inhibition is 9.8%. Also, the IC50 in [2] and in assay [3] was above 10 µM throughout.

With `Cc1[nH]c2ccccc2c1CCNC(=O)CCCCNCc1ccc(O)c2ncccc12`, the inhibition amounted to 67.8% in assay [4] and 61% in assay [1]. Moreover, the IC50 stood at 8.8 µM in [2] and 5.3 µM in assay [3].

With `O=C(CCCCNCc1cc(Cl)c2cccnc2c1O)Nc1ccccc1`, the inhibition worked out at 99.9% in [4] and 100% in [1]. For the same compound, the IC50 is 3 µM in assay [2]; 8.4 µM in the assay on PC-3; 13 µM in the assay with A549 [5]; 7.4 µM in the assay on MCF7; 1.9 µM in the assay with HL-60; 1.6 µM with KG-1. The figures for the IC50 (in the assay with HUVEC; in [3]; in the assay on K562) were above 50 µM, 3.6 µM and 2.9 µM, respectively.

For the compound `O=C(CNCc1ccc(O)c2ncccc12)Nc1ccccc1`, the inhibition in assay [4] was found to be 42.9%. Moreover, the half-inhibitory concentration (IC50) in assay [2] and in [3] was above 10 µM each time.

With `O=C(CCCCCCNCc1ccc(O)c2ncccc12)Nc1ccccc1`, the inhibition amounted to 28.8% in assay [4] and 53.8% in assay [1]. The IC50 in assay [2] and in [3] was above 10 µM in each case.

Turning to `O=C(CCCCN1C(=O)c2ccccc2S1(=O)=O)Nc1ccc(O)c2ncccc12`, the half-inhibitory concentration (IC50) in assay [2] and in assay [3] was above 10 µM in each case.

For the compound `Cc1[nH]c2ccccc2c1CCNC(=O)CCNCc1cc(Cl)c2cccnc2c1O`, the inhibition in assay [4] came to 73.9%. For the same compound, the IC50 in [2] and in assay [3] was above 10 µM throughout.

In the case of `COc1ccc(S(=O)(=O)N(CC(=O)NO)CC(C)C)cc1`, the IC50 in [2] was 0.0091 µM; in the assay with PC-3 it was 52 µM; in the assay on A549 [5], 96 µM; with MCF7, 187 µM; with HL-60, 29 µM; in the assay with KG-1, 52 µM. The IC50 was above 250 µM in the assay on HUVEC, 0.0088 µM in assay [3] and 143 µM with K562. Besides, in the assay on A549 [6], the inhibition entry was “Active”.

On to `O=C(CNCc1cc(Cl)c2cccnc2c1O)Nc1ccccc1`, for which the inhibition was determined as 78.8% in [4] and 95.8% in assay [1]. The IC50 is 3.2 µM in assay [2]; 10 µM with PC-3; 7.4 µM in the assay with A549 [5]; 13 µM with MCF7; above 5 µM in the assay with HL-60; 2.3 µM with KG-1. Further, the values for the IC50 (with HUVEC; in assay [3]; in the assay on K562) were above 50 µM, 2.1 µM and 2.9 µM, respectively.

As for `CN(CCC(=O)Nc1ccc(O)c2ncccc12)c1ccccc1`, the IC50 in assay [2] and in [3] was above 10 µM throughout.

In the case of `O=C(CCCCCN1C(=O)c2ccccc2S1(=O)=O)Nc1ccc(O)c2ncccc12`, the inhibition in [4] stood at 24.3%. Further, the IC50 in assay [2] and in assay [3] was above 10 µM in each case.

On to `Cc1nc2ccccc2n1CCCC(=O)Nc1ccc(O)c2ncccc12`, for which the inhibition in assay [1] was 46.9%. Besides, the IC50 in [2] and in [3] was above 10 µM in each case.

As to `Cc1[nH]c2ccccc2c1CCNC(=O)CCNCc1ccc(O)c2ncccc12`, the inhibition in assay [4] was found to be 11.3%; in assay [1], 49.8%. Also, the IC50 in [2] and in assay [3] was above 10 µM in each case.

`O=C(CCNCc1cc(Cl)c2cccnc2c1O)Nc1ccccc1`: the inhibition came out at 98.9% in [4] and 100% in assay [1]. Moreover, the 50% inhibitory concentration (IC50) in assay [2] is 3.3 µM; in the assay on PC-3, 1.9 µM; in the assay on A549 [5], 9.7 µM; in the assay with MCF7, 13 µM; in the assay with HL-60, 1.3 µM; in the assay on KG-1, 1.1 µM. In addition, the IC50 in the assay with HUVEC was above 50 µM; in [3] it was 3.5 µM; in the assay on K562, 1.7 µM.

As to `Cc1[nH]c2ccccc2c1CCNC(=O)CCCNCc1ccc(O)c2ncccc12`, the values for the inhibition in assay [4] and in [1] were 12.3% and 44.8%, respectively. Also, the half-maximal inhibitory concentration (IC50) in [2] and in assay [3] was above 10 µM each time.

In the case of `Cc1nc2ccccc2n1CCC(=O)Nc1ccc(O)c2ncccc12`, the IC50 in assay [2] and in assay [3] was above 10 µM throughout.

As to `CN(CCCC(=O)Nc1ccc(O)c2ncccc12)c1ccccc1`, the 50% inhibitory concentration (IC50) in [2] and in assay [3] was above 10 µM in each case.

Consider `Cc1[nH]c2ccccc2c1CCNC(=O)CCCCCNCc1cc(Cl)c2cccnc2c1O`, for which the inhibition came to 77.1% in assay [4] and 100% in assay [1]. Further, the IC50 in assay [2] is 3.6 µM; with PC-3, above 25 µM; with A549 [5], above 25 µM; with MCF7, 12 µM; with HL-60, 2.6 µM; in the assay with KG-1, 4.7 µM. Besides, the IC50 was above 50 µM in the assay on HUVEC, 1.7 µM in assay [3] and 4.2 µM in the assay on K562.

As to `O=C(CCCNCc1cc(Cl)c2cccnc2c1O)Nc1ccccc1`, the inhibition in assay [4] and in assay [1] was 100% throughout. Besides, the half-maximal inhibitory concentration (IC50) amounted to 3.8 µM in assay [2]; 7.7 µM in the assay on PC-3; 17 µM with A549 [5]; 9 µM in the assay with MCF7; 1.9 µM in the assay on HL-60; 1.6 µM in the assay on KG-1. The IC50 in the assay with HUVEC is above 50 µM; in assay [3], 3.2 µM; in the assay with K562, 1.9 µM.

With `Cc1nc2ccccc2n1CCCCC(=O)Nc1ccc(O)c2ncccc12`, the half-maximal inhibitory concentration (IC50) in assay [2] and in assay [3] was above 10 µM in each case.

Consider `Cc1nc2ccccc2n1CCCCCC(=O)Nc1ccc(O)c2ncccc12`, for which the inhibition in assay [1] was determined as 38.9%. Besides, the IC50 in [2] and in [3] was above 10 µM each time.

On to `O=C(CCN1C(=O)c2ccccc2S1(=O)=O)Nc1ccc(O)c2ncccc12`, for which the IC50 in [2] and in assay [3] was above 10 µM each time.

Consider `O=C(CCCNCc1ccc(O)c2ncccc12)Nc1ccccc1`, for which the inhibition in [4] is 83.9%; in assay [1] it was 54.5%. The half-maximal inhibitory concentration (IC50) in [2] turned out to be 5.7 µM; in assay [3], 5.1 µM.

With `O=C(CCCCNCc1ccc(O)c2ncccc12)Nc1ccccc1`, the inhibition in [4] turned out to be 36.5%. Also, the IC50 in assay [2] and in assay [3] was above 10 µM in each case.

For the origin of these results see ChEMBL document CHEMBL4406825, “Design, synthesis and preliminary bioactivity evaluations of 8-hydroxyquinoline derivatives as matrix metalloproteinase (MMP) inhibitors” (Eur J Med Chem, 2019).
